# Screening data deposited in PubChem BioAssay by Johns Hopkins Ion Channel Center.
# An excerpt weighted towards active compounds, which were near 3.7% of everything screened.
# KCNQ1 block: blocks the human KCNQ1 potassium channel; hit rate 1.3% among 310,000; CHO-K1 KCNQ1, FluxOR thallium flux fluorescence; active compounds read high; P51787; B-score at 10 µM; AID 2642;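 active means compounds whose thallium flux B-score, printed positive for inhibition, exceeds three library SD while starting fluorescence stays within three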;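 further: channel opened by potassium depolarization with thallium stimulus after 20 min compound exposure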
# Kir21 block: blocks the mouse Kir2.1 inward-rectifier potassium channel | B-score at 10 µM | hit rate 0.85% among 310,000 | HEK293-Kir2.1, FluxOR thallium flux fluorescence; active compounds read low;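 active means fluorescence ratio B-score at or below minus 3 SD of library scores, with starting-brightness B-score within 2 SD, cut at about -4.2 in these data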;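 further: channel flux triggered by added potassium and thallium sulfate stimulus; B-score of peak minus minimum fluorescence over baseline after thallium stimulus; more negative B-score means stronger Kir2.1 block with less thallium influx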
# KCNQ1 act: potentiates or activates the human KCNQ1 potassium channel | P51787 | CHO-K1 KCNQ1, thallium flux FluxOR fluorescence; active compounds read high | B-score at 10 µM | hit rate 0.35% among 310,000 | AID 2648;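 active means fluorescence ratio B-score, a plate-corrected score, at least three library SD, with initial intensity B-score within 5 SD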
#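 Test system: CHO-K1 cells stably expressing KCNQ1 / Medium: assay buffer / Also added: depolarizing K+/Tl+ stimulus, K2SO4 and Tl2SO4 each 12.5 mM in 5x stock / Incubation: 90 min dye loading and 20 min compound exposure, both at room temperature / Signal: thallium influx via FluxOR fluorescence, kinetic imaging / Evaluation: B score of baseline-normalized fluorescence ratio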
# hERG protect: hERG (human) protection from proarrhythmic block. Q12809. CHO-hERG, FluxOR thallium flux, dofetilide IC70 present. activation (rescue from dofetilide block), less the hit threshold, % at 10 µM. hit rate 0.51% among 310,000. AID 1511;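 active means activation above the mean of controls blocked by dofetilide plus 5 SD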;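 further: thallium influx through hERG after potassium depolarization seen as dye fluorescence rise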
# KCNK3 inh: human KCNK3 channel inhibition, primary screen; O14649; CHO-KCNK3 thallium flux, FluxOR fluorescence; active compounds read low; B-score at 10 µM; hit rate 0.84% among 340,000; AID 602410;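 active means B-score under library mean minus 4 SD, starting fluorescence ratio at most library mean plus 5 SD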;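 further: more negative B-score means stronger inhibition of thallium flux through KCNK3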
# Target sequence (O14649 whole entry, looked up): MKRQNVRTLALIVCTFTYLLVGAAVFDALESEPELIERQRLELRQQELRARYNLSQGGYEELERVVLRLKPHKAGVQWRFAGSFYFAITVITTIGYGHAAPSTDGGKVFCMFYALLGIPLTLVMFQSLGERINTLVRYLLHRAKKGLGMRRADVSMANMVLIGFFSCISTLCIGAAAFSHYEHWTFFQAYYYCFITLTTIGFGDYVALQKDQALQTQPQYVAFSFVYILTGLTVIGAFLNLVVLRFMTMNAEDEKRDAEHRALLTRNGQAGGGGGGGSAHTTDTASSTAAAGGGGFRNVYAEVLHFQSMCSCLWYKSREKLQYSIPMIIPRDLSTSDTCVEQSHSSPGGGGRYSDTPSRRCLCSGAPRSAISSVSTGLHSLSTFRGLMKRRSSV
# KCNK9 block: inhibitors of human KCNK9 two-pore domain potassium channel. Q9NPC2. HEK293 KCNK9, FluxOR thallium flux fluorescence; active compounds read low. B-score at 10 µM. hit rate 1.2% among 310,000. AID 488922;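 active means ratio B-score over 3 SD below the library mean, with starting fluorescence within 5 SD of its mean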;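 further: negative B-score means less thallium flux so channel inhibition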
# The depositor's hits bear a star; i = inactive; . = no result shown.
SMILES,KCNQ1 block,Kir21 block,KCNQ1 act,hERG protect,KCNK3 inh,KCNK9 block
CC1CC(C)C(=NNC(N)=O)C(C(O)CC2CCC(=O)NC2=O)C1 (stereo not drawn),.,.,.,.,i,.
O=S(=O)(Nc1nc2ccccc2nc1Nc1ccc2c(c1)OCCO2)c1cccs1,12*,0.98,i,1,i,i
CC(C)=CCc1c(O)cc2c(=O)c3ccc(O)cc3oc2c1O,i,0.22,i,-11,i,-12*
CC(=O)Nc1ccc(NC(=O)CN2CCN(c3cccc(C(F)(F)F)c3)CC2)cc1,i,-0.5,i,-8,i,i
CC(=O)Oc1ccc(C2=Cc3ccc(OC(C)=O)cc3OC2C)cc1 (stereo not drawn),.,.,.,.,i,.
O=C(CCN1CCc2ccccc21)c1ccc2c(c1)OCCO2,i,0.86,i,-8,i,i
Cc1ncc([N+](=O)[O-])n1CC(=O)Nc1cccc(C(F)(F)F)c1,i,0.72,i,-4,i,i
CCn1c(=O)c([N+](=O)[O-])c(Cl)c2ccccc21,7*,-0.05,i,-29,i,i
O=C(CCc1ccccc1)NC(=S)NCc1ccco1,i,0.54,i,-4,i,i
O=C(CCc1ccc(O)c(O)c1)N/N=C/c1ccc2c(c1)OCO2,6*,0.46,i,-16,i,i
N=c1n(N)c2ccccc2n1CC(=O)c1ccc(Br)cc1,i,-5.5*,i,-9,i,i
CCCC(NC(=O)C(C)N1CCN(S(=O)(=O)c2ccccc2)CC1)c1ccccc1 (stereo not drawn),.,.,.,.,i,.
O=C(Cc1ccccc1)N/N=C/c1ccc2cccc(O)c2n1,i,0.02,i,9.4*,i,i
O=C(Nc1cccc(Cl)c1)C1CCN(C(=O)c2cccs2)CC1,i,-0.08,i,-6,i,i
CN(CCc1ccccc1)C(=O)CCc1nnc(Cc2ccc3c(c2)OCO3)o1,i,0.68,i,-2,i,i
O=C(Nc1ccc2c(c1)OCO2)C1CCCN1C(=O)Nc1ccccc1F (stereo not drawn),i,0.98,i,5.6*,i,i
COc1ccc(C)cc1S(=O)(=O)N(C)CC(=O)NCc1ccccn1,i,-0.03,i,-2,i,i
CCCN(Cc1nnc(-c2ccccc2Cl)o1)C(=O)c1oc2ccccc2c1C,6*,0.04,i,-14,i,i
Cn1ccnc1SCC(=O)Nc1cccc(C(F)(F)F)c1,i,-0.51,i,-3,i,i
O=C(Cc1c(O)c2ccccc2oc1=O)c1ccc(C(F)(F)F)cc1,i,-0.9,i,-4,i,i
Cc1ccc(OCC(=O)N2N=C(C(F)(F)F)CC2(O)C(C)(C)C)cc1C (stereo not drawn),7*,-4.2*,i,-6,i,i
CC(C)C(=O)NC(Nc1ccccc1F)C(Cl)(Cl)Cl (stereo not drawn),i,-4.5*,i,-2,i,i
Cc1cc(NC(=O)NC(=O)c2ccccc2NC(=O)C(C)N)ccc1Oc1ncc(Br)cn1 (stereo not drawn),.,.,.,.,i,.
O=C(CSc1nc(=O)n2ccccc2n1)Nc1ccc2c(c1)OCO2,i,0.21,i,-17,i,i
CCN(C(=O)c1ccc(C(C)(C)C)cc1)c1nnc(Cn2nnc3ccccc32)s1,7*,-0.65,i,-21,i,i
CCOC(=O)c1ccc(N2C(=O)c3n[nH]c(C)c3C2c2ccccc2)cc1 (stereo not drawn),i,0.66,i,-3,i,i
C[C@@H](C(=O)CC(=O)OC(C)(C)C)[C@@H](O)c1c(F)cccc1Cl,i,0.04,i,-7,i,-8*
Cc1cccc(C)c1OCCCCc1c(C)n[nH]c1C,i,-3.6,i,-24,i,-8*
CN(C)CCN(Cc1ccco1)C(=O)c1cc2c(Cl)nc3ccccc3c2s1,i,-0.05,i,-7,i,i
CCCN1CC=C2C(C#N)=C(N)C(C#N)(C#N)C(c3cccc(OC)c3OC)C2C1 (stereo not drawn),8*,-4.7,i,-18,i,i
